Test results published in ChEMBL document CHEMBL1828617, “The activity of dispiro peroxides against Fasciola hepatica” (2011).
Calls of active or inactive are those of the source. The rule behind the calls is not given here.

Tests used:
Fasciola hepatica [1] = assay: Antiparasitic activity against Fasciola hepatica infected in rat assessed as reduction in worm burden at 100 mg/kg, po administered as single dose measured after 6 days post treatment; assay type: functional; parameters: scale not given: the % may be the effect or the level left
Outline: (§1)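 Rats harbouring adult F. hepatica, treated at 8–13 weeks post-infection with a single oral dose given as a suspension in 7% (v/v) Tween 80 and 3% (v/v) EtOH. Killed at day 6 post-treatment. Adult flukes recovered from bile ducts and livers. Worm burden reduction taken from mean total worm burdens of treated versus untreated control rats. Cures = rats cured/rats treated. Significance by Kruskal-Wallis test.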

Fasciola hepatica [2] = assay: Antiparasitic activity against Fasciola hepatica infected in rat assessed as cure rate at 100 mg/kg, po administered as single dose measured after 6 days post treatment; assay type: functional, organism-based; parameters: dose 100 mg/kg; outline: as §1
Fasciola hepatica [3] = assay: Antiparasitic activity against Fasciola hepatica infected in rat assessed as reduction in worm burden at 50 mg/kg, po administered as single dose measured after 6 days post treatment; assay type: functional; parameters: scale not given: the % may be the effect or the level left; outline: as §1
Fasciola hepatica [4] = assay: Antiparasitic activity against Fasciola hepatica infected in rat assessed as cure rate at 50 mg/kg, po administered as single dose measured after 6 days post treatment; assay type: functional, organism-based; parameters: dose 50 mg/kg; outline: as §1
Fasciola hepatica [5] = assay: Antiparasitic activity against Fasciola hepatica infected in rat assessed as reduction in worm burden at 25 mg/kg, po administered as single dose measured after 6 days post treatment; assay type: functional; parameters: scale not given: the % may be the effect or the level left; outline: as §1
Fasciola hepatica [6] = assay: Antiparasitic activity against Fasciola hepatica infected in rat assessed as cure rate at 25 mg/kg, po administered as single dose measured after 6 days post treatment; assay type: functional, organism-based; parameters: dose 25 mg/kg; outline: as §1

| SMILES | Activity (Fasciola hepatica [1]) [%] | Activity (Fasciola hepatica [2]) | Activity (Fasciola hepatica [3]) [%] | Activity (Fasciola hepatica [4]) | Activity (Fasciola hepatica [5]) [%] | Activity (Fasciola hepatica [6]) |
| --- | --- | --- | --- | --- | --- | --- |
| O=C(O)[C@H]1CC[C@]2(CC1)OO[C@]1(O2)C2CC3CC(C2)CC1C3 | 52 | inactive |  |  |  |  |
| O=C(O)[C@H]1CC[C@]2(CC1)COC1(CCCCC1)OO2 | 100 | Active | 71 | inactive |  |  |
| O=C(O)[C@H]1CC[C@@]2(CC1)OOC1(CCCCC1)O2 | 26 | inactive |  |  |  |  |
| O=C(O)C1CCC2(CC1)OOC1(OO2)C2CC3CC(C2)CC1C3 (centres undefined) | 100 | Active | 48 |  |  |  |
| O=C(O)C[C@H]1CC[C@]2(CC1)OOC1(O2)C2CC3CC(C2)CC1C3 (some centres undefined) | 100 | Active |  |  |  |  |
| O=C(O)C1CCC2(CC1)OOC1(CCCCC1)OO2 | 100 | Active | 61 |  |  |  |
| O=C(O)C[C@H]1CC[C@]2(CC1)COC1(OO2)C2CC3CC(C2)CC1C3 (some centres undefined) | 100 | Active | 100 | Active | 88 |  |
| O=C(O)c1ccc([C@H]2CC[C@]3(CC2)COC2(OO3)C3CC4CC(C3)CC2C4)cc1 (some centres undefined) | 100 | Active | 100 | Active | 0 |  |
| O=C(O)c1ccc(C2CCC3(CC2)OOC2(OO3)C3CC4CC(C3)CC2C4)cc1 (centres undefined) | 92 |  |  |  |  |  |
| O=C(O)CC1CCC2(CC1)OCC1(OO2)C2CC3CC(C2)CC1C3 (centres undefined) | 0 | inactive |  |  |  |  |
| O=C(O)CC1CCC2(CC1)OOC1(CCCCC1)OO2 | 29 | inactive |  |  |  |  |
| O=C(O)CC1CCC2(CC1)OOC1(OO2)C2CC3CC(C2)CC1C3 (centres undefined) | 100 | Active | 100 | Active | 71 | inactive |
| O=C(O)[C@H]1CC[C@]2(CC1)COC1(OO2)C2CC3CC(C2)CC1C3 (some centres undefined) | 61 |  |  |  |  |  |
| C[C@H]1[C@H](OC(=O)CCC(=O)O)O[C@@H]2O[C@@]3(C)CC[C@H]4[C@H](C)CC[C@@H]1[C@@]24OO3 [ARTESUNATE] | 30 |  |  |  |  |  |
| O=C(O)C[C@H]1CC[C@]2(CC1)COC1(CCCCC1)OO2 | 95 |  |  |  |  |  |
| O=C(O)c1ccc(C2CCC3(CC2)OOC2(O3)C3CC4CC(C3)CC2C4)cc1 (centres undefined) | 100 | Active | 19 | inactive |  |  |
